In brackets after ≈: the same amount, converted by molar mass.
Tests used:
[1] = system: Klebsiella pneumoniae; test: Antibacterial activity against Klebsiella pneumoniae after 24 hrs by broth dilution technique; format: functional
Outline: (§1)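 MIC by broth dilution in nutrient broth with logarithmic serial twofold dilutions of compound. Inoculum approx. 5×10^5 c.f.u actively dividing bacteria. Incubated 24 h at 37 °C, growth monitored visually and spectrophotometrically. MIC taken as the lowest concentration (highest dilution) arresting growth. Ciprofloxacin reference.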

[2] = system: Pseudomonas aeruginosa; test: Antibacterial activity against Pseudomonas aeruginosa ATCC 27853 after 24 hrs by broth dilution technique; format: functional; conditions: ATCC 27853, 24 h; outline: as §1
[3] = system: Aspergillus fumigatus; test: Antifungal activity against Aspergillus fumigatus after 48 hrs […]; format: functional
[4] = system: Candida albicans; test: Antifungal activity against Candida albicans after 48 hrs […]; format: functional
[5] = system: Staphylococcus aureus; test: Antibacterial activity against Staphylococcus aureus ATCC 25923 after 24 hrs by broth dilution technique; format: functional; conditions: ATCC 25923, 24 h; outline: as §1
[6] = system: Escherichia coli; test: Antibacterial activity against Escherichia coli ATCC 25922 after 24 hrs by broth dilution technique; format: functional; conditions: ATCC 25922, 24 h; outline: as §1
[7] = system: Aspergillus flavus; test: Antifungal activity against Aspergillus flavus after 48 hrs […]; format: functional
[8] = system: Trichophyton mentagrophytes; test: Antifungal activity against Trichophyton mentagrophytes after 48 hrs […]; format: functional
[9] = system: Talaromyces marneffei; test: Antifungal activity against Penicillium marneffei after 48 hrs […]; format: functional
[10] = system: Klebsiella pneumoniae; test: Antibacterial activity against Klebsiella pneumoniae assessed as inhibition zone diameter after 24 hrs […]; format: functional
Outline: (§2)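 Disc diffusion on nutrient agar. Inoculum 1-2 × 10^7 c.f.u/ml (0.5 McFarland) spread over the plate surface. Sterile 6.25 mm filter-paper discs soaked in a known concentration of compound. Solvent and growth controls included. Plates incubated inverted 24 h at 37 °C, then inhibition zone diameter measured in mm. Ciprofloxacin reference.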

[11] = system: Pseudomonas aeruginosa; test: Antibacterial activity against Pseudomonas aeruginosa ATCC 27853 assessed as inhibition zone diameter after 24 hrs […]; format: functional; outline: as §2
[12] = system: Talaromyces marneffei; test: Antifungal activity against Penicillium marneffei assessed as inhibition zone diameter […] by agar dilution method; format: functional
Outline: (§3)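 Compounds in DMSO placed in punched wells on Sabouraud agar (peptone, glucose, agar, pH 5.7) lawned with saline spore suspension. Plates pre-dried 1 h at 37 °C. Controls in triplicate, incubation at 37 °C for 3-4 days, then inhibition zone diameter read in mm. Amphotericin B reference.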

[13] = system: Trichophyton mentagrophytes; test: Antifungal activity against Trichophyton mentagrophytes assessed as inhibition zone diameter […] by agar dilution method; format: functional; outline: as §3
[14] = system: Aspergillus fumigatus; test: Antifungal activity against Aspergillus fumigatus assessed as inhibition zone diameter […] by agar dilution method; format: functional; outline: as §3
[15] = system: Streptococcus pyogenes; test: Antibacterial activity against Streptococcus pyogenes after 24 hrs by broth dilution technique; format: functional; outline: as §1
[16] = system: Streptococcus pyogenes; test: Antibacterial activity against Streptococcus pyogenes assessed as inhibition zone diameter after 24 hrs by disc diffusion method
[17] = system: Candida albicans; test: Antifungal activity against Candida albicans assessed as inhibition zone diameter […] by agar dilution method; format: functional; outline: as §3
[18] = system: Staphylococcus aureus; test: Antibacterial activity against Staphylococcus aureus ATCC 25923 assessed as inhibition zone diameter after 24 hrs […]; format: functional; outline: as §2
[19] = system: Aspergillus flavus; test: Antifungal activity against Aspergillus flavus assessed as inhibition zone diameter […] by agar dilution method; format: functional; outline: as §3

| SMILES | MIC [1] | MIC [2] | MIC [3] | MIC [4] | MIC [5] | MIC [6] | MIC [7] | MIC [8] | MIC [9] | inhibition zone (IZ) [10] | inhibition zone (IZ) [11] | inhibition zone (IZ) [12] | inhibition zone (IZ) [13] | inhibition zone (IZ) [14] | MIC [15] | inhibition zone (IZ) [16] | inhibition zone (IZ) [17] | inhibition zone (IZ) [18] | inhibition zone (IZ) [19] |
| --- | --- | --- | --- | --- | --- | --- | --- | --- | --- | --- | --- | --- | --- | --- | --- | --- | --- | --- | --- |
| CCOc1ccc(NC(=O)CSc2nnc(-c3cc(F)c(Cl)cc3Cl)n2N)cc1 | > 100 µg/mL | > 100 µg/mL | > 100 µg/mL | > 100 µg/mL | > 100 µg/mL | > 100 µg/mL | > 100 µg/mL | > 100 µg/mL | > 100 µg/mL |  |  |  |  |  |  |  |  |  |  |
| Nn1c(SCC(=O)Nc2cccc(Cl)c2Cl)nnc1-c1cc(F)c(Cl)cc1Cl | > 100 µg/mL | > 100 µg/mL | > 100 µg/mL | > 100 µg/mL | > 100 µg/mL | > 100 µg/mL | > 100 µg/mL | > 100 µg/mL | > 100 µg/mL |  |  |  |  |  |  |  |  |  |  |
| Cc1cccc(C)c1NC(=O)CSc1nnc(-c2cc(F)c(Cl)cc2Cl)n1N | > 100 µg/mL | > 100 µg/mL | > 100 µg/mL | > 100 µg/mL | > 100 µg/mL | > 100 µg/mL | > 100 µg/mL | > 100 µg/mL | > 100 µg/mL |  |  |  |  |  |  |  |  |  |  |
| Fc1cc(-c2nnc3n2N=C(Nc2cccc(Cl)c2Cl)CS3)c(Cl)cc1Cl | 12.5 µg/mL (≈ 27 µM) | 12.5 µg/mL (≈ 27 µM) | 12.5 µg/mL (≈ 27 µM) | > 100 µg/mL | > 100 µg/mL | 12.5 µg/mL (≈ 27 µM) | > 100 µg/mL | 25 µg/mL (≈ 54 µM) | 12.5 µg/mL (≈ 27 µM) | 14 mm | 17 mm | 12 mm | 8 mm | 11 mm |  |  |  |  |  |
| Fc1cc(-c2nnc3n2N=C(Nc2c(Cl)cccc2Cl)CS3)c(Cl)cc1Cl | > 100 µg/mL | > 100 µg/mL | 25 µg/mL (≈ 54 µM) | 6.25 µg/mL (≈ 13.5 µM) | > 100 µg/mL | 25 µg/mL (≈ 54 µM) | > 100 µg/mL | 12.5 µg/mL (≈ 27 µM) | 25 µg/mL (≈ 54 µM) |  |  | 10 mm | 12 mm | 10 mm | 12.5 µg/mL (≈ 27 µM) | 15 mm | 18 mm |  |  |
| Cc1cccc(NC2=Nn3c(nnc3-c3cc(F)c(Cl)cc3Cl)SC2)c1C | 6.25 µg/mL (≈ 14.8 µM) | 25 µg/mL (≈ 59.2 µM) | 12.5 µg/mL (≈ 29.6 µM) | 25 µg/mL (≈ 59.2 µM) | 6.25 µg/mL (≈ 14.8 µM) | 12.5 µg/mL (≈ 29.6 µM) | > 100 µg/mL | > 100 µg/mL | 6.25 µg/mL (≈ 14.8 µM) | 19 mm | 12 mm | 18 mm |  | 16 mm | 25 µg/mL (≈ 59.2 µM) | 10 mm | 10 mm | 25 mm |  |
| Cc1cc(C)c(NC(=O)CSc2nnc(-c3cc(F)c(Cl)cc3Cl)n2N)c(C)c1 | > 100 µg/mL | > 100 µg/mL | 12.5 µg/mL (≈ 27.5 µM) | 12.5 µg/mL (≈ 27.5 µM) | > 100 µg/mL | > 100 µg/mL | 6.25 µg/mL (≈ 13.8 µM) | 6.25 µg/mL (≈ 13.8 µM) | 12.5 µg/mL (≈ 27.5 µM) |  |  | 13 mm | 17 mm | 15 mm |  |  | 11 mm |  | 23 mm |
| COc1ccc(NC2=Nn3c(nnc3-c3cc(F)c(Cl)cc3Cl)SC2)cc1 | 12.5 µg/mL (≈ 29.5 µM) | 25 µg/mL (≈ 58.9 µM) | 12.5 µg/mL (≈ 29.5 µM) | 6.25 µg/mL (≈ 14.7 µM) | 6.25 µg/mL (≈ 14.7 µM) | > 100 µg/mL | 6.25 µg/mL (≈ 14.7 µM) | 12.5 µg/mL (≈ 29.5 µM) | > 100 µg/mL | 12 mm | 15 mm |  | 13 mm | 12 mm | 12.5 µg/mL (≈ 29.5 µM) | 16 mm | 19 mm | 22 mm | 18 mm |
| Nn1c(SCC(=O)Nc2ccc(Cl)cc2Cl)nnc1-c1cc(F)c(Cl)cc1Cl | > 100 µg/mL | > 100 µg/mL | > 100 µg/mL | > 100 µg/mL | > 100 µg/mL | > 100 µg/mL | > 100 µg/mL | > 100 µg/mL | > 100 µg/mL |  |  |  |  |  |  |  |  |  |  |
